This is an account of results in ChEMBL document CHEMBL1154808, “Synthesis, characterization and biological activities of some new benzo[b]thiophene derivatives” (2010).

In brackets after ≈: the same amount, converted by molar mass.

Type in all cases: functional
In one test the test system is Escherichia coli. In words: Antibacterial activity against Escherichia coli after 16 to 18 hrs by serial dilution method. In outline: (§1)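 Compounds were dissolved in DMF and serially diluted. A standard drop of the prepared culture was added to each dilution, and tubes were incubated for 16–18 h at 37 °C. MIC was read as the highest dilution that stayed clear with no turbidity, determined separately for each organism. Candida albicans was tested by the same procedure.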

In a further test the test system is Staphylococcus aureus. In words: Antibacterial activity against Staphylococcus aureus after 16 to 18 hrs by serial dilution method. In outline: as §1
The test system of another test is Bacillus subtilis. In words: Antibacterial activity against Bacillus subtilis after 16 to 18 hrs by serial dilution method. The method in brief:
as §1

A further test has as its system Candida albicans. In words: Antifungal activity against Candida albicans after 16 to 18 hrs by serial dilution method. In outline:
as §1

A further test deals with Pseudomonas aeruginosa. In words: Antibacterial activity against Pseudomonas aeruginosa after 16 to 18 hrs by serial dilution method. In outline:
as §1

Usually MIC stands for the smallest concentration in the dilution series that meets the test's criterion for growth inhibition. Turning to `O=C(c1sc2ccccc2c1Cl)n1nc(-c2ccc([N+](=O)[O-])s2)cc1-c1ccc(Cl)cc1`, the MIC was 6 µg/mL (≈ 12 µM) with Escherichia coli; 3 µg/mL (≈ 6 µM) in the test on Staphylococcus aureus; 6 µg/mL (≈ 12 µM) against Bacillus subtilis; 3 µg/mL (≈ 6 µM) against Candida albicans; 6 µg/mL (≈ 12 µM) with Pseudomonas aeruginosa.
Take `CC1=NN(C(=O)c2sc3ccccc3c2Cl)C(=O)/C1=N/Nc1ccc(C)cc1[N+](=O)[O-]`: the minimal inhibitory concentration (MIC) in the test with Escherichia coli, in the test on Staphylococcus aureus, against Bacillus subtilis, in the test on Candida albicans and in the test with Pseudomonas aeruginosa was 6 µg/mL (≈ 13.2 µM) each time.
For `O=C(c1sc2ccccc2c1Cl)n1nc(-c2ccc([N+](=O)[O-])s2)cc1-c1ccccc1`, the minimum inhibitory concentration (MIC) against Escherichia coli turned out to be 3 µg/mL (≈ 6.44 µM); against Staphylococcus aureus, 3 µg/mL (≈ 6.44 µM); in the test on Bacillus subtilis it was 6 µg/mL (≈ 12.9 µM); against Candida albicans, 6 µg/mL (≈ 12.9 µM); against Pseudomonas aeruginosa, 6 µg/mL (≈ 12.9 µM).
Turning to `OC(Cn1cncn1)(Cn1cncn1)c1ccc(F)cc1F` [FLUCONAZOLE], the lowest concentration to inhibit growth against Candida albicans (MIC) was 6 µg/mL (≈ 19.6 µM).
Turning to `Clc1ccc(OCc2nnc(-c3sc4ccccc4c3Cl)o2)c(Cl)c1`, the minimum inhibitory concentration (MIC) with Escherichia coli, with Staphylococcus aureus, against Bacillus subtilis, against Candida albicans and in the test with Pseudomonas aeruginosa was 6 µg/mL (≈ 14.6 µM) in each case.
Turning to `Clc1ccccc1OCc1nnc2sc(-c3sc4ccccc4c3Cl)nn12`, the minimal inhibitory concentration (MIC) with Escherichia coli, against Staphylococcus aureus, in the test on Bacillus subtilis, against Candida albicans and in the test on Pseudomonas aeruginosa was 6 µg/mL (≈ 13.8 µM) throughout.
As to `CC1=NN(C(=O)c2sc3ccccc3c2Cl)C(=O)/C1=N/Nc1cc(Cl)ccc1Cl`, the MIC is 6 µg/mL (≈ 12.9 µM) with Escherichia coli; 12.5 µg/mL (≈ 26.8 µM) against Staphylococcus aureus; 6 µg/mL (≈ 12.9 µM) in the test with Bacillus subtilis; 6 µg/mL (≈ 12.9 µM) against Candida albicans; 6 µg/mL (≈ 12.9 µM) in the test on Pseudomonas aeruginosa.
As to `NC(=O)N/N=C/c1ccc([N+](=O)[O-])o1` [NITROFURAZONE], the MIC in the test with Escherichia coli was 6 µg/mL (≈ 30.3 µM); against Staphylococcus aureus, 12.5 µg/mL (≈ 63.1 µM); in the test with Bacillus subtilis, 12.5 µg/mL (≈ 63.1 µM); in the test on Pseudomonas aeruginosa, 12.5 µg/mL (≈ 63.1 µM).
With `COc1ccc(-c2cc(-c3ccccc3)n(C(=O)c3sc4ccccc4c3Cl)n2)cc1`, the minimum inhibitory concentration (MIC) was 6 µg/mL (≈ 13.5 µM) against Escherichia coli; 6 µg/mL (≈ 13.5 µM) in the test on Staphylococcus aureus; 6 µg/mL (≈ 13.5 µM) in the test with Bacillus subtilis; 3 µg/mL (≈ 6.74 µM) against Candida albicans; 6 µg/mL (≈ 13.5 µM) against Pseudomonas aeruginosa.
With `CC1=NN(C(=O)c2sc3ccccc3c2Cl)C(=O)/C1=N/Nc1ccc(Cl)cc1C`, the MIC against Escherichia coli, against Staphylococcus aureus, against Bacillus subtilis, against Candida albicans and with Pseudomonas aeruginosa was 6 µg/mL (≈ 13.5 µM) in each case.
On to `Cc1ccc(OCc2nnc3sc(-c4sc5ccccc5c4Cl)nn23)cc1`, for which the MIC with Escherichia coli, in the test on Staphylococcus aureus, in the test on Bacillus subtilis, against Candida albicans and against Pseudomonas aeruginosa was 6 µg/mL (≈ 14.5 µM) in each case.
For `COc1ccc(-c2cc(-c3ccc(Cl)cc3)n(C(=O)c3sc4ccccc4c3Cl)n2)cc1`, the minimum inhibitory concentration (MIC) with Escherichia coli, against Staphylococcus aureus, with Bacillus subtilis, in the test on Candida albicans and in the test with Pseudomonas aeruginosa was 6 µg/mL (≈ 12.5 µM) each time.
On to `CC1=NN(C(=O)c2sc3ccccc3c2Cl)C(=O)/C1=N/Nc1ccccc1`, for which the MIC in the test with Escherichia coli, against Staphylococcus aureus, with Bacillus subtilis, against Candida albicans and in the test with Pseudomonas aeruginosa was 6 µg/mL (≈ 15.1 µM) throughout.
Turning to `Clc1ccccc1OCc1nnc(-c2sc3ccccc3c2Cl)o1`, the MIC against Escherichia coli, in the test with Staphylococcus aureus, against Bacillus subtilis, in the test with Candida albicans and in the test on Pseudomonas aeruginosa was 6 µg/mL (≈ 15.9 µM) in each case.
